Measurements published in ChEMBL document CHEMBL1140896, “Morpholino, piperidino, and pyrrolidino derivatives of pyrimidine nucleosides as inhibitors of ribonuclease A: synthesis, biochemical, and crystallographic evaluation” (J Med Chem, 2009).
Active and inactive are the calls of the source. No cut-off for these calls is given here.

What was measured:
[1] = target: T1, Ribonuclease pancreatic (Bos taurus) (UniProt P61823); test: Inhibition of bovine pancreatic RNase A assessed as effect on tRNA degradation by agarose gel based assay
T1 sequence (whole entry): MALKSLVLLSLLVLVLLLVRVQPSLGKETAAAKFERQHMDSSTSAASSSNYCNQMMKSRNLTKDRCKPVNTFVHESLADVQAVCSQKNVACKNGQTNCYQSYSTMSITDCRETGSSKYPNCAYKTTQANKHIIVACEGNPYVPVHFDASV
Procedure, shortened: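 Qualitative gel: RNase A (stock 6.87 µM; 1.37 µM in figure) preincubated 3 h with compound at three levels (0.10–0.31 or 0.13–0.40 mM). Aliquots then mixed with yeast tRNA (5 mg/mL stock) for 30 min, run on 1.1% agarose gel, and residual tRNA stained with ethidium bromide under UV.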

[2] = target: T1, Ribonuclease pancreatic (Bos taurus); test: Inhibition of bovine pancreatic RNase A assessed as effect on tRNA degradation at 0.14 mM by agarose gel based assay
Procedure, shortened: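 Comparative gel: RNase A (stock 6.29 µM; 1.26 µM in figure) preincubated 3 h with compound (0.14 mM). Aliquots then mixed with yeast tRNA (5 mg/mL stock) for 30 min, run on 1.1% agarose gel, and residual tRNA viewed by ethidium bromide under UV.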

[3] = target: T1, Ribonuclease pancreatic (Bos taurus); test: Inhibition of bovine pancreatic RNase A ribonucleolytic activity assessed as reduction of tRNA degradation at 0.32 mM by precipitation assay relative to control; design: scale not given: the % may be the effect or the level left
Procedure, shortened: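 Bond precipitation assay: RNase A (1.10 µM) preincubated with compound (0.32 mM) 2 h at 37 °C. Then tRNA added in Tris-HCl pH 7.5 with 5 mM EDTA and 0.5 mg/mL HSA, 30 min at 25 °C. Quenched with ice-cold perchloric acid/uranyl acetate, 30 min on ice, centrifuged; supernatant A260 compared with control.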

[4] = target: T2, Ribonuclease pancreatic (Bos taurus, UniProt P61823); test: Inhibition of bovine pancreatic RNase A by spectrophotometric method
T2 sequence (P61823 whole entry): T1 sequence (whole entry)
Procedure, shortened: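 Bovine pancreatic RNase A; spectrophotometric initial-velocity assay with 2′,3′-cCMP substrate in 0.1 M Mes-NaOH pH 6.0, 0.1 M NaCl. Ki taken from Dixon plots (1/V vs [I]) by the competitive equation; at least three repeats per set.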

Cc1cn([C@H]2C[C@H](O)[C@@H](CN3CCCCC3)O2)c(=O)[nH]c1=O
Activity [1]: Active | Activity [2]: Active | Activity [3]: 5%

O=c1ccn([C@@H]2O[C@H](CO)[C@@H](OP(=O)(O)O)[C@@H]2O)c(=O)[nH]1
Ki [4]: 6 µM

O=c1ccn([C@@H]2O[C@H](CN3CCOCC3)[C@@H](O)[C@H]2O)c(=O)[nH]1
Activity [1]: Active | Activity [2]: Active | Activity [3]: 12%

Cc1cn([C@H]2C[C@H](O)[C@@H](CN3CCCC3)O2)c(=O)[nH]c1=O
Activity [1]: Active | Activity [2]: Active | Activity [3]: 5%

Cc1cn([C@H]2C[C@H](O)[C@@H](COP(=O)(O)OP(=O)(O)O[C@H]3[C@@H](O)[C@H](n4cnc5c(N)ncnc54)O[C@@H]3CO)O2)c(=O)[nH]c1=O
Ki [4]: 0.041 µM

O=c1ccn([C@@H]2O[C@H](CO)[C@@H](O)[C@H]2OP(=O)(O)O)c(=O)[nH]1
Ki [4]: 7.1 µM

O=c1ccn([C@@H]2O[C@H](CO)[C@@H](OP(=O)(O)O)[C@H]2O)c(=O)[nH]1
Ki [4]: 82 µM

O=c1ccn([C@@H]2O[C@H](CN3CCCC3)[C@@H](O)[C@H]2O)c(=O)[nH]1
Activity [1]: Active | Activity [2]: Active | Activity [3]: 12%

CCOC(=O)C1CCN(C[C@H]2O[C@@H](n3ccc(=O)[nH]c3=O)[C@H](O)[C@@H]2O)CC1
Activity [1]: Active | Ki [4]: 77 µM | Activity [3]: 30%

O=c1ccn([C@@H]2O[C@H](CN3CCCCC3)[C@@H](O)[C@H]2O)c(=O)[nH]1
Activity [1]: Active | Activity [2]: Active | Activity [3]: 12%

Nc1ccn([C@@H]2O[C@H](CO)[C@@H](OP(=O)(O)O)[C@H]2O)c(=O)n1
Ki [4]: 103 µM
